Our source for the Kd, curative effect activity and EC50 values is PMC7424737 (ACS Omega, 2020).

Converted amounts (≈) assume the structure as drawn.

In assay [1] the target is T1, TMV-coat protein (TMV-CP) (Tobacco mosaic virus, UniProt P69687).
T1 sequence (P69687 2-159 limits assumed): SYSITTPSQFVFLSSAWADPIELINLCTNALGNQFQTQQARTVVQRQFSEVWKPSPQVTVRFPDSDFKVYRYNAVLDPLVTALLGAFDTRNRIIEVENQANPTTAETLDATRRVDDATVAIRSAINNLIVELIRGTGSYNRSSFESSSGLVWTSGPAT
Kind of assay: Microscale thermophoresis. Format: binding. The procedure, abridged: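 Test compound binding to TMV coat protein was measured by microscale thermophoresis to give a dissociation constant (Kd). Ningnanmycin and ribavirin served as positive controls. Each test was repeated three times.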
In general terms: In MST a laser heats a spot of the sample, and binding alters the fluorescence response.

Assay [2] deals with TMV. Kind of assay: Anti-TMV curative activity in vivo, half-leaf method. Also noted: species or system tobacco mosaic virus. Conditions: against TMV in vivo at 500 mg/L (500 μg/mL); average of three replicates ± SD. A digest of the protocol:
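Five-leaf-stage tobacco plants were dusted with emery and rub-inoculated with TMV. After 0.5 h the emery was rinsed off with water and the leaves left to dry. Test compound solution went on the left half-leaf and blank solution on the right. Lesions were counted per half 3–4 days later, and inhibition (%) was calculated from treated versus blank counts. Three repeats; ribavirin positive control.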

In assay [3] the test system is TMV. As to the kind of experiment: Anti-TMV inactivation. Conditions: Tobacco mosaic virus, read-out: EC50 of inactivation effect activity. Format: in vivo. A digest of the protocol: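 TMV was mixed with test compound for 0.5 h. The mixture was rubbed onto the right half-leaf of tobacco plants, and the left half received the same virus dose alone. Lesions were counted 3–4 days later. Inhibition (%) was calculated from lesion numbers versus the blank-control half. Three repeats; ribavirin positive control.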

With `NC(=O)c1ncn([C@@H]2O[C@H](CO)[C@@H](O)[C@H]2O)n1` [ribavirin], the Kd in assay [1] worked out at 223 ± 66.2 µM. In addition, the curative effect activity in assay [2] came out at 49.3 ± 7.5%. The concentration for a half-maximal effect (EC50) in assay [3] worked out at 138 ± 4.2 µg/mL (≈ 566 µM).

The term Kd denotes the equilibrium constant for the complex coming apart. The term EC50 denotes the concentration giving half of the maximal effect.
